Assay: Toxicity liver stage against HepG2, at 10uM
Assay type: cell-based
Set-up: test concentration 10 uM, cell line HepG2-A16-CD81EGFP
Details: human, HepG2-A16-CD81EGFP cells; read-out: INHIBITION
Summary of the method: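 Uninfected HepG2-A16-CD81EGFP cells, 3 × 10^3 per well, 1536-well, plated on prespotted compound at 10 μM final, parasite-free screening media added to match infected plates; puromycin 10 μM positive, DMSO 0.5% negative; run in parallel with 48 h PbLuc assay at 37 °C, 5% CO2; viability by CellTiter-Glo luminescence, normalized to controls.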

SMILES	cytotoxicity at 10 µM
CN(C(=O)c1ccco1)c1nc2c(s1)CCCC2	13.7%
O=C(NCc1cccnc1)[C@H]1CN2CCC1C[C@@H]2Cn1cc(CO)nn1 (stereo partly specified)	-0.843%
CN(C)C(=O)CO[C@H]1COCCN(C2CCOCC2)C1	3.64%
c1cnc2c(c1)nc1n2[C@@H](CNCc2nccs2)COC1	-2.66%
COc1ccc(CN2CCOC[C@H](OCC(=O)N(C)C)C2)cc1	0.552%
CN(C)C(=O)c1cc2ncc(C(=O)NC3CCCC3)cc2n1C	-2.63%
Cc1cccc2c1ccn2CCC(=O)Nc1c2c(nn1C)CSC2	3.03%
Cn1cc(C2SCC(=O)Nc3c2c(=O)[nH]n3C2CCOCC2)cn1 (stereo unspecified)	-0.348%
CN(C)c1cccc(C(=O)NCC(O)c2cccs2)c1 (stereo unspecified)	16.6%
O=C(NCCC(O)c1ccco1)c1ccccc1Br (stereo unspecified)	0.957%
COc1ncccc1C(=O)NCCn1cnc(C)cc1=O	-0.37%
COc1cccc2sc(N3CC(OC(C)=O)C3)nc12	-6.67%
CN(C)CCN1C[C@@H]2OCCN(Cc3cnn(C)c3)[C@@H]2C1	-140%
Cc1cnc(N2Cc3nccn3CC(Cn3nc(C)nc3C)C2)nc1 (stereo unspecified)	-144%
CCS(=O)(=O)N1CCc2cc(C(=O)NC)c(NCC3CC3)nc2CC1	1.88%
Cn1cc(C2CC3(CCN(C(=O)c4ccsc4)CC3)NC2=O)cn1 (stereo unspecified)	-3.7%
O=C1CC(c2ccc(F)cc2)Cc2[nH]c(=O)c(C(=O)O)cc21 (stereo unspecified)	-3.65%
O=C1CC(c2ccc(C(=O)O)cc2)c2ncn(-c3ccc(Cl)cc3)c2N1 (stereo unspecified)	-2.14%
O=C(NC1CCCCC1)c1nnc2ccc(N3CCOCC3)cc2n1	5.97%
Cc1ccc(-c2cc(C)nc(C3CCCN3S(C)(=O)=O)n2)cc1 (stereo unspecified)	-8.27%
COCCOCC(=O)N1C[C@@H]2CC[C@H](Oc3cccc(F)c3)[C@@H]2C1	-26%
Cc1c(C2CCCN(C(=O)c3cccnc3)C2)n2c(nc1=O)CCC2 (stereo unspecified)	-17.1%
CN1CCCN(S(=O)(=O)c2cnn(C)c2)c2cc(Cl)ccc21	7.41%

SMILES	cytotoxicity at 10 µM
CC(NCCCn1ccnc1)c1ccc(N2CCOC2=O)cc1 (stereo unspecified)	-8.48%
CCN(Cc1ccc(C#N)cc1F)C(=O)CN(C)CC(N)=O	7.52%
Cc1c(NCCO)cccc1OC1CCCC1	3.1%
CC(Nc1c(F)cc(C#N)cc1F)c1cccc(S(N)(=O)=O)c1 (stereo unspecified)	-4.34%
COC(=O)c1ccc(C(=O)NCc2ccco2)nc1	-3.73%
COC(=O)C1CN(Cc2cc(F)ccc2Br)CCO1 (stereo unspecified)	-5.51%
Cc1ccc(CNc2ccn(CCC(N)=O)n2)c(Br)c1	-1.65%
O=C(Cc1cccs1)N1CCOCC1c1ccccc1 (stereo unspecified)	-6.73%
NC(=O)CCC1CCCN(c2ccc3ccc(F)cc3n2)C1 (stereo unspecified)	-0.386%
O=C(Cn1cnc2ccsc2c1=O)c1ccc2c(c1)OCCO2	3.1%
O=C(NC1CC1)C(c1ccccc1)N1CCN(Cc2ccc(Cl)s2)CC1 (stereo unspecified)	4.46%
O=C(NCc1ccc(-n2cncn2)nc1)N(CC1CCOC1)C1CC1 (stereo unspecified)	1.74%
COCc1ccccc1C(=O)NCC(O)c1ccccc1F (stereo unspecified)	-3.67%
COc1cc(CNC(=O)Nc2nncs2)ccc1O	-6.29%
Cc1nc2n(n1)CC(NCc1nc(C)c(C)o1)CC2 (stereo unspecified)	-0.925%
COCCOc1ccc(NC(=O)N(CC2CCOC2)C2CC2)cn1 (stereo unspecified)	-1.29%
Cc1ccccc1C1CCN(C(=O)CCNC(=O)C(C)(C)C)C1 (stereo unspecified)	-5.47%
CC(C)(C)OC(=O)NCC1CCN(C(=O)c2ccc(F)cc2F)C1 (stereo unspecified)	11.5%
CS(=O)(=O)N1CCN(Cc2c(O)ccc3oc4c(c23)CCCC4)CC1	1.01%
NC(=O)C1CN(Cc2c(O)ccc3oc4c(c23)CCCC4)CCO1 (stereo unspecified)	4.48%
Cc1nc(CN2CCN(C(=O)CC(C)(C)c3ccccc3)CC2)no1	-1.96%
CC(NC(=O)N(C)Cc1ccc2c(c1)OCCO2)c1nncn1C (stereo unspecified)	-2.25%
Cc1cc(NC(=O)NCCc2ccccc2)n(C)n1	-9.19%

SMILES	cytotoxicity at 10 µM
Cc1cc(NC(=O)CN2CCc3nn(C)c(=O)cc3C2)no1	-5.04%
Cc1nn(C)c(N(C)C)c1CNCc1cccnc1N1CCOCC1	-141%
CC1CCC(NC(=O)Nc2ccc(CC(=O)N(C)C)cc2)CC1 (stereo unspecified)	3.85%
C1CN(c2nc(C3CC3)ns2)CCO1	-2.4%
CCc1ccc(C(=O)Nc2ccc(CC3CC(=O)NC3=O)cc2)s1 (stereo unspecified)	-0.95%
CCCC(C(=O)NC1CCN(S(C)(=O)=O)CC1)c1ccccc1 (stereo unspecified)	-1.38%
CCNC(=O)NC1CCCN(c2ccc(C)cc2)C1=O (stereo unspecified)	0.732%
CN(CCO)C(=O)Nc1ccn(-c2cccc(C(F)(F)F)c2)n1	4.16%
CC(c1ccco1)N(C(=O)c1cc2c([nH]c1=O)CCCC2=O)C1CC1 (stereo unspecified)	-3.21%
CCC(C)n1cnc(S(=O)(=O)N(C)C)c1 (stereo unspecified)	-7.07%
CCC(C)n1cnc(S(=O)(=O)N(Cc2cccnc2)C(C)C)c1 (stereo unspecified)	0.075%
O=C(CN1CCCc2c(F)cc(Br)cc21)N1CCN(C(=O)C2CC2)CC1	-5.06%
CN(C)S(=O)(=O)N1CCC(OCCCc2ccccc2)C1 (stereo unspecified)	0.696%
COCc1noc(Cc2cc(Cl)c3c(c2)OCCCO3)n1	0.583%
COc1cccc(-c2nnn(C3CCN(CC(F)(F)F)C3=O)n2)c1 (stereo unspecified)	3.34%
CNC(=O)NC(=O)CCN1CCOC(c2ccc(Br)cc2)C1 (stereo unspecified)	-2.42%
Cc1cc(Cl)c(C)c(S(=O)(=O)N2CCN(Cc3ccncc3)CC2)c1Cl	1.76%
CC(C)Oc1cc(N2CCC(C(N)=O)CC2)nc(N)n1	2.96%
CN(C)CCNC(=O)c1ccc(OC2CCN(CC3CC3)CC2)c(Cl)c1	-6.26%
c1ccc(C2CN(c3ncnc4[nH]cnc34)CCO2)cc1 (stereo unspecified)	9.42%
CN(C)CCNc1cc(-c2ncccc2C(F)(F)F)c2cc[nH]c2n1	7.2%
Cc1cccnc1CN1CCN(Cc2ccc(-c3cc[nH]n3)o2)CC1	-3.57%
CCCc1cc(C(=O)NCCC2=CCCCC2)[nH]n1	-51.8%

SMILES	cytotoxicity at 10 µM
Nc1nc2c(c(NCc3ccncc3)n1)CCCC2	4.56%
COc1ccc(CCN)cc1-c1ccc(C(N)=O)cc1	3.23%
COc1ccccc1Oc1ncccc1CNC(=O)C(O)C(F)(F)F (stereo unspecified)	-3.37%
O=C(c1n[nH]c2c1CCC2)N1CCCC1c1nc(-c2ccccc2)no1 (stereo unspecified)	6.43%
CS(=O)(=O)N1CCN(C(=O)c2ccco2)[C@H]2CS(=O)(=O)C[C@H]21	-6.69%
CCC(CC)n1nc(C)cc1NC(=O)C1CCOC1 (stereo unspecified)	-5.15%
CN(C)c1ncc2c(n1)CCCC2NC(=O)C1CC1 (stereo unspecified)	4.07%
CC(C)c1cc(C(=O)N2CCN(c3cccc(C(=O)O)c3)CC2)n(C)n1	-2.95%
CCn1c(CN2CCCC2)nnc1C1CCN(Cc2ccncc2)CC1	-0.384%
CSCC(=O)N[C@H]1CN(CC2CCOCC2)C[C@@H]1c1ccccc1	-3.97%
Cc1ccccc1-c1noc(C2CC(C(C)C)=NO2)n1 (stereo unspecified)	-14.6%
CNC(=O)C1CCN(C(=O)c2coc(COc3ccc(OC)cc3)n2)C1 (stereo unspecified)	-1.74%
COc1ccccc1Oc1ncccc1CNC(=O)C1(C)CCCNC1 (stereo unspecified)	-2.56%
O=C(CCc1ccsc1)N1CCC(n2cc(CO)nn2)CC1	-3.37%
CSCCC(=O)NCc1cc2n(n1)CCN(C(=O)N(C)C)C2	-5.77%
O=C1NCC2(CCCN(C(=O)Nc3cccc(-c4cscn4)c3)CC2)O1 (stereo unspecified)	-4.54%
NC(=O)CNC(=O)c1cc(Cn2cnc3ccccc32)[nH]n1	-4.2%
O=S1(=O)COCCN1CCOc1ccc(F)cc1	-0.505%
COCc1ccccc1C(=O)N1CCCC1Cn1nc(C)cc1C (stereo unspecified)	-3.98%
COc1c(CNC2CCOc3c(Cl)cccc32)c(C(C)C)nn1C (stereo unspecified)	2.25%
NC(=O)C1CCN(C(=O)c2ccn(-c3ccc(F)cc3)n2)CC1	-1.34%
Cn1ccc2c(C(=O)N3CCCC(c4nnc[nH]4)C3)cccc21 (stereo unspecified)	1.92%
Cc1nn(C)c(N(C)C)c1CNCCCNS(C)(=O)=O	-5.98%

SMILES	cytotoxicity at 10 µM
CCc1ccc(C(C)NC(=O)N2CCC(n3cncn3)CC2)cc1 (stereo unspecified)	-8.18%
Cc1ncccc1CNCC1CCN(CCO)CC1	-22.5%
CCCc1n[nH]c(C2CN(CCNS(C)(=O)=O)CCO2)n1 (stereo unspecified)	-0.975%
CN1CCC/C1=N\S(=O)(=O)c1ccc(NC(=O)c2ccco2)cc1	4.56%
CC(C)c1ccc(C(O)CN2CCN(Cc3nccn3C)CC2)cc1 (stereo unspecified)	-38.3%
Cc1nccc(C(=O)N2CCOC(c3nc(C(C)C)n[nH]3)C2)n1 (stereo unspecified)	-15.7%
CC(=O)Nc1nc(C(=O)NC(C)c2ccc(C#N)cc2)cs1 (stereo unspecified)	-10.5%
O=C(Cc1cccc2cccnc12)N1CCCN(c2cccnn2)CC1	-5.1%
Cc1ncsc1C(=O)N1CCC(Nc2cccnn2)CC1	-1.89%
CC(C)(C)c1ncc(C(=O)NCCNC(=O)c2ccccc2)s1	-8.08%
CN1CCN(C(=O)Cc2ccc(F)cc2)Cc2cccnc21	0.0773%
CCN1CCc2[nH]nc(C(=O)N3CCCC3C)c2C1 (stereo unspecified)	-4.9%
CO[C@@H]1CN(S(=O)(=O)c2cn(C)cn2)[C@@H]2CCCO[C@@H]21	-125%
CCS(=O)(=O)N1CCC2(CC1)CCn1c(-c3cnn(C)c3)cnc12	-138%
O=C(NCCc1c[nH]c2ccccc12)C1CCC(Cn2cnnn2)CC1 (stereo unspecified)	-12.7%
CCCn1nccc1NC(=O)CN1CCC[C@H]1CO	-1.8%
O=C(c1ccc(=O)[nH]c1)N1C[C@H]2CC[C@@H](C1)N(Cc1ccccc1)C2	-100%
O=C1NCC2=Nc3ccccc3NC(c3ccc(O)cc3)C12 (stereo unspecified)	3.63%
O=C(C1CCC1)N1C[C@H]2CC[C@@H](C1)N(S(=O)(=O)c1cccnc1)C2	-3.65%

— ChEMBL document CHEMBL4513216, “Probing the Open Global Health Chemical Diversity Library for Multistage-Active Starting Points for Next-Generation Antimalarials” (ACS Infect Dis, 2020)
